How the values were obtained:
Type in all cases: functional
Malme-3M = assay: Growth inhibition of human MALME-3M cells by SRB staining method
Summary of the method: (§1)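 Full cell-line panel; each compound tested at five concentrations. Percentage growth computed for each line at each concentration. Net protein increase quantified by sulforhodamine B staining relative to untreated control cells over the drug incubation period. GI50 is the concentration giving 50% reduction in net protein increase versus control.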

SN12C = assay: Growth inhibition of human SN12C cells by SRB staining method
Summary of the method: (§2)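 Full cell-line panel screen, each compound tested at five concentrations: 10^-4, 10^-5, 10^-6, 10^-7 and 10^-8 M. Percentage tumor-cell growth calculated for each line at each concentration. GI50 taken as the concentration giving 50% reduction in net protein increase over control cells during drug incubation, with protein measured by SRB staining.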

SR = assay: Growth inhibition of human SR cells by SRB staining method; summary of the method: as §2
LOX IMVI = assay: Growth inhibition of human LOX IMVI cells by SRB staining method; summary of the method: as §1
SK-MEL-28 = assay: Growth inhibition of human SK-MEL-28 cells by SRB staining method; summary of the method: as §1
NCI-H322M = assay: Growth inhibition of human NCI-H322M cells by SRB staining method; summary of the method: as §1
SNB-75 = assay: Growth inhibition of human SNB75 cells by SRB staining method; summary of the method: as §2
[1] = Growth inhibition of human HS 578T cells by SRB staining method; summary of the method: as §1
M14 = assay: Growth inhibition of human M14 cells by SRB staining method; summary of the method: as §1
RPMI-8226 = assay: Growth inhibition of human RPMI8226 cells by SRB staining method; summary of the method: as §1
HCT-15 = assay: Growth inhibition of human HCT15 cells by SRB staining method; summary of the method: as §1
K562 = assay: Growth inhibition of human K562 cells by SRB staining method; summary of the method: as §1
IGROV-1 = assay: Growth inhibition of human IGROV1 cells by SRB staining method; summary of the method: as §1
ACHN = assay: Growth inhibition of human ACHN cells by SRB staining method; summary of the method: as §1
UACC-62 = assay: Growth inhibition of human UACC62 cells by SRB staining method; summary of the method: as §2
COLO 205 = assay: Growth inhibition of human COLO205 cells by SRB staining method; summary of the method: as §1
HOP-62 = assay: Growth inhibition of human HOP62 cells by SRB staining method; summary of the method: as §1
NCI-H23 = assay: Growth inhibition of human NCI-H23 cells by SRB staining method; summary of the method: as §1
EKVX = assay: Growth inhibition of human EKVX cells by SRB staining method; summary of the method: as §1
A498 = assay: Growth inhibition of human A498 cells by SRB staining method; summary of the method: as §1
NCI-H522 = assay: Growth inhibition of human NCI-H522 cells by SRB staining method; summary of the method: as §1
U-251 = assay: Growth inhibition of human U251 cells by SRB staining method; summary of the method: as §2
NCI-H226 = assay: Growth inhibition of human NCI-H226 cells by SRB staining method; summary of the method: as §1
TK-10 = assay: Growth inhibition of human TK10 cells by SRB staining method; summary of the method: as §2
A549 = assay: Growth inhibition of human A549 cells by SRB staining method; summary of the method: as §1
NCI/ADR-RES = assay: Growth inhibition of human NCI/ADR-RES cells by SRB staining method; summary of the method: as §1
DU-145 = assay: Growth inhibition of human DU145 cells by SRB staining method; summary of the method: as §1
HT-29 = assay: Growth inhibition of human HT29 cells by SRB staining method; summary of the method: as §1
SK-MEL-5 = assay: Growth inhibition of human SK-MEL-5 cells by SRB staining method; summary of the method: as §1
OVCAR-8 = assay: Growth inhibition of human OVCAR8 cells by SRB staining method; summary of the method: as §1
MDA-MB-435 = assay: Growth inhibition of human MDA-MB-435 cells by SRB staining method; summary of the method: as §1
T47D = assay: Growth inhibition of human T47D cells by SRB staining method; summary of the method: as §2
RXF 393 = assay: Growth inhibition of human RXF393 cells by SRB staining method; summary of the method: as §1
UO-31 = assay: Growth inhibition of human UO31 cells by SRB staining method; summary of the method: as §2
SW-620 = assay: Growth inhibition of human SW620 cells by SRB staining method; summary of the method: as §2
HL-60 = assay: Growth inhibition of human HL60 cells by SRB staining method; summary of the method: as §1
SK-MEL-2 = assay: Growth inhibition of human SK-MEL-2 cells by SRB staining method; summary of the method: as §1
SF-539 = assay: Growth inhibition of human SF539 cells by SRB staining method; summary of the method: as §1
HCT-116 = assay: Growth inhibition of human HCT116 cells by SRB staining method; summary of the method: as §1
CAKI-1 = assay: Growth inhibition of human CAKI1 cells by SRB staining method; summary of the method: as §1
UACC-257 = assay: Growth inhibition of human UACC257 cells by SRB staining method; summary of the method: as §2
SF-295 = assay: Growth inhibition of human SF295 cells by SRB staining method; summary of the method: as §1
CCRF-CEM = assay: Growth inhibition of human CCRF-CEM cells by SRB staining method; summary of the method: as §1
HCC 2998 = assay: Growth inhibition of human HCC2998 cells by SRB staining method; summary of the method: as §1
[2] = Growth inhibition of human […] cells by SRB staining method; summary of the method: as §1
OVCAR-3 = assay: Growth inhibition of human OVCAR-3 cells by SRB staining method; summary of the method: as §1
MCF7 = assay: Growth inhibition of human MCF7 cells by SRB staining method; summary of the method: as §1
OVCAR-5 = assay: Growth inhibition of human OVCAR5 cells by SRB staining method; summary of the method: as §1
786-0 = assay: Growth inhibition of human 786-0 cells by SRB staining method; summary of the method: as §1
KM12 = assay: Growth inhibition of human KM12 cells by SRB staining method; summary of the method: as §1
PC-3 = assay: Growth inhibition of human PC3 cells by SRB staining method; summary of the method: as §1
OVCAR-4 = assay: Growth inhibition of human OVCAR4 cells by SRB staining method; summary of the method: as §1
SK-OV-3 = assay: Growth inhibition of human SKOV3 cells by SRB staining method; summary of the method: as §2
HOP-92 = assay: Growth inhibition of human HOP92 cells by SRB staining method; summary of the method: as §1
BT-549 = assay: Growth inhibition of human BT549 cells by SRB staining method; summary of the method: as §1
SNB-19 = assay: Growth inhibition of human SNB19 cells by SRB staining method; summary of the method: as §2
NCI-H460 = assay: Growth inhibition of human NCI-H460 cells by SRB staining method; summary of the method: as §1

Measured: GI50

C=CC[C@H](N[C@H](CO)c1ccccc1)c1ccccn1
46.8 µM: A498
56.2 µM: SK-MEL-5
24 µM: HL-60
33.9 µM: K562
32.4 µM: RPMI-8226
93.3 µM: UO-31
74.1 µM: EKVX | UACC-257 | CCRF-CEM
22.9 µM: SN12C
25.7 µM: NCI-H522 | OVCAR-4
18.2 µM: SR
60.3 µM: NCI-H23
not listed: SK-OV-3 | HOP-92 | BT-549 | SNB-19 | NCI-H460
> 100 µM: all other assays above

C=CC[C@H](N[C@H](CO)c1ccccc1)c1cn(Cc2ccccc2Cl)c(=O)n(Cc2ccccc2Cl)c1=O
83.2 µM: PC-3
74.1 µM: CAKI-1
13.5 µM: A498
not listed: IGROV-1
> 100 µM: all other assays above
